For orientation: inhibition means the relative decrease from the control value, in per cent. The IC50 is the point on the concentration scale where inhibition reaches its midpoint.

This passage reports inhibition and IC50 results from ChEMBL document CHEMBL4610036, “Discovery of small molecule antagonists of chemokine receptor CXCR6 that arrest tumor growth in SK-HEP-1 mouse xenografts as a model of hepatocellular carcinoma” (Bioorg Med Chem Lett, 2020).

Assay [1] concerns the target T1, C-X-C chemokine receptor type 6 (Homo sapiens, UniProt O00574). Nature of the assay: Antagonist activity at Prolink-tagged human CXCR6 receptor assessed as inhibition of CXCL16-induced beta-arrestin recruitment by DiscoveRx cell based assay relative to control. Set-up: concentration or dose not given beside the values. Summed up:
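CXCR6 β-arrestin cells in assay media without G418/hygromycin, 800 cells/well, grown overnight at 37 °C; compounds added acoustically (DMSO ≤0.3%), then 20 nM CXCL16 (final) for 90 min at 37 °C. PathHunter luminescence read. Normalized between CXCL16-alone and no-ligand wells; four-parameter fit with Hill slope fixed at 1; at least two runs on different days, averaged pIC50 ± SD.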
A general note: Activated receptors often draw arrestin, which recruitment assays turn into a signal.
Target sequence in this assay (O00574 whole entry, looked up): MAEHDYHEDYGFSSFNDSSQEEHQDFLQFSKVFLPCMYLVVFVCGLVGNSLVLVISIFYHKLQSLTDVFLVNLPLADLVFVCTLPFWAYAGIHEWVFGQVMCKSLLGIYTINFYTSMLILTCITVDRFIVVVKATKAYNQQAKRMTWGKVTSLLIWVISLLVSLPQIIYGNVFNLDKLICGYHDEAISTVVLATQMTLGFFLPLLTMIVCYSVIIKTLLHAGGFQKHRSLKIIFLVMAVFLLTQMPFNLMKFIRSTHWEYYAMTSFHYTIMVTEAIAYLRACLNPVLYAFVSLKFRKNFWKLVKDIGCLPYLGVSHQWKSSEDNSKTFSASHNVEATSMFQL

Assay [2] addresses T1, C-X-C chemokine receptor type 6. Nature of the assay: Antagonist activity at Prolink-tagged human CXCR6 receptor assessed as inhibition of CXCL16-induced beta-arrestin recruitment by DiscoveRx cell based assay.
Target sequence in this assay (O00574 whole entry): as the sequence (O00574 whole entry, looked up) above
Assay [3] shares this target. The assay is described as follows: Antagonist activity at Prolink-tagged human CXCR6 receptor assessed as inhibition of forskolin-induced cAMP accumulation by DiscoveRx cell based assay. It counts as functional. In a few lines:
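Lance Ultra TR-FRET cAMP assay in CXCR6 β-arrestin cells, 500 cells/well in OptiMEM/2% FBS, grown overnight. Compound added, then forskolin (2.5 mM stock) in HBSS/HEPES/BSA/RO-20-1724 with or without 20 nM CXCL16, 30 min at room temperature. Eu-cAMP tracer and ULight anti-cAMP antibody added, read after 30 min. Curve fit with Hill slope 1; ≥2 independent runs.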
On the technique in general: Cyclic AMP is a second messenger, typically raised through Gs and lowered through Gi signalling.
Target sequence in this assay (O00574 whole entry): as the sequence (O00574 whole entry, looked up) above

The target is the same in assay [4]. Nature of the assay: Antagonist activity at Prolink-tagged human CXCR6 receptor assessed as inhibition of forskolin-induced cAMP accumulation by DiscoveRx cell based assay relative to control. It counts as functional. Set-up: concentration or dose not given beside the values. Summed up: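 CXCR6 β-arrestin cells in OptiMEM with 2% FBS, 500 cells/well, grown overnight; compounds added, then forskolin with 20 nM CXCL16 (stock concentrations) in HBSS/HEPES/BSA with RO-20-1724, 30 min at room temperature. cAMP read by LANCE Ultra TR-FRET after a further 30 min. Hill slope fixed at 1; at least two runs on different days, averaged pIC50 ± SD.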
Target sequence in this assay (O00574 whole entry, looked up): as above

The source made the active and inactive calls. No cut-off for these calls is given here.

As to `COc1cc(C(=O)N[C@@H]2C[C@H]3CCC[C@@H](C2)N3Cc2cn3ccccc3n2)cc(OC)c1OC`, the inhibition result in assay [1] and in assay [4] was “inactive” each time. The concentration for half-maximal inhibition (IC50) in assay [2] and in assay [3] was greater than 50 µM each time.
Turning to `COc1ccccc1CN1[C@@H]2CCC[C@H]1C[C@H](NC(=O)c1cc(OC)c(OC)c(OC)c1)C2`, the inhibition result in assay [1] and in assay [4] was “inactive” each time. Besides, the IC50 in assay [2] and in assay [3] was greater than 50 µM throughout.
With `COc1cc(C(=O)N[C@@H]2C[C@H]3CCC[C@@H](C2)N3CC(=O)Nc2ccccc2F)cc(OC)c1OC`, the inhibition came to 103% in assay [1] (concentration not given here) and 99% in assay [4] (concentration not given here). Also, the IC50 in assay [2] amounted to 0.62 µM; in assay [3] it was 6.5 µM.
In the same order, the values of `COc1cc(C(=O)N[C@@H]2C[C@H]3CCC[C@@H](C2)N3Cc2cccc(Cl)c2)cc(OC)c1OC` are 97%, 100%, 9.5 µM and 14.8 µM.
Turning to `COc1cc(C(=O)N[C@@H]2C[C@H]3CCC[C@@H](C2)N3Cc2nc3c(OC)cccc3s2)cc(OC)c1OC`, the inhibition in assay [1] (concentration not given here) turned out to be 86%. Besides, the half-maximal inhibitory concentration (IC50) was 3.1 µM in assay [2] and greater than 50 µM in assay [3]. In addition, the inhibition entry in assay [4] was “inactive”.
Regarding `COc1cc(C(=O)N[C@H]2C[C@H]3CCC[C@@H](C2)N3CC(=O)Nc2ccccc2)cc(OC)c1OC`, in assay [1], the inhibition result was “inactive”. Further, the IC50 in assay [2] was greater than 40 µM; in assay [3], 40.9 µM. The inhibition in assay [4] (concentration not given here) was 70%.
On to `COc1cc(C(=O)N[C@@H]2C[C@H]3CCC[C@@H](C2)N3CC(=O)Nc2ccccc2C#N)cc(OC)c1OC`, for which the inhibition is 91% in assay [1] (concentration not given here) and 105% in assay [4] (concentration not given here). In addition, the IC50 in assay [2] is 0.93 µM; in assay [3], 7 µM.
Regarding `COc1cc(C(=O)N[C@@H]2C[C@H]3CCC[C@@H](C2)N3CC(=O)Nc2cccc(Br)c2)cc(OC)c1OC`, the figures for the inhibition in assay [1] (concentration not given here) and in assay [4] (concentration not given here) were 104% and 92%, respectively. The IC50 in assay [2] came out at 0.35 µM; in assay [3], 3.8 µM.
Consider `COc1cc(C(=O)N[C@@H]2C[C@H]3CCC[C@@H](C2)N3Cc2ccc3ccccc3n2)cc(OC)c1OC`, for which the inhibition in assay [1] (concentration not given here) and in assay [4] (concentration not given here) was 88% in each case. For the same compound, the IC50 in assay [2] is 6.7 µM; in assay [3], 40.3 µM.
With `O=C(CN1[C@@H]2CCC[C@H]1C[C@H](NC(=O)c1ccc3c(c1)OCO3)C2)Nc1ccc(Cl)cc1`, the inhibition result in assay [1] is “inactive”. Moreover, the IC50 in assay [2] was greater than 40 µM; in assay [3], 5.3 µM. Besides, in assay [4] (concentration not given here), the inhibition came to 84%.
With `COc1cc(C(=O)N[C@@H]2C[C@H]3CCC[C@@H](C2)N3CC(=O)Nc2c(C)cccc2C)cc(OC)c1OC`, the inhibition result in assay [1] and in assay [4] was “inactive” throughout. Besides, the concentration for half-maximal inhibition (IC50) in assay [2] and in assay [3] was greater than 40 µM in each case.
In the case of `COc1cc(C(=O)N[C@@H]2C[C@H]3CCC[C@@H](C2)N3Cc2nc3c(C)cccc3s2)cc(OC)c1OC`, the inhibition in assay [1] (concentration not given here) is 100%; in assay [4] (concentration not given here), 86%. The IC50 in assay [2] is 0.25 µM; in assay [3], 4.8 µM.
Regarding `COc1cc(C(=O)N[C@@H]2C[C@H]3CCC[C@@H](C2)N3Cc2nc3c(F)cccc3s2)cc(OC)c1OC`, the values for the inhibition in assay [1] (concentration not given here) and in assay [4] (concentration not given here) were 103% and 105%, respectively. Further, the results for the IC50 in assay [2] and in assay [3] were 0.11 µM and 1.9 µM, respectively.
In the case of `COc1cc(C(=O)N[C@@H]2C[C@H]3CCC[C@@H](C2)N3CC(=O)Nc2ccc(Cl)cc2)cc(OC)c1OC`, the figures for the inhibition in assay [1] (concentration not given here) and in assay [4] (concentration not given here) were 101% and 93%, respectively. Besides, the IC50 was found to be 1.5 µM in assay [2] and 14.2 µM in assay [3].
With `COc1cc(C(=O)N[C@@H]2C[C@H]3CCC[C@@H](C2)N3CC(=O)Nc2cccc(C)c2)cc(OC)c1OC`, the inhibition in assay [1] (concentration not given here) came to 102%; in assay [4] (concentration not given here), 92%. Moreover, the IC50 amounted to 1.8 µM in assay [2] and 17.9 µM in assay [3].
Take `COc1cc(C(=O)N[C@@H]2C[C@H]3CCC[C@@H](C2)N3CC(=O)Nc2ccc(Cl)c(Cl)c2)cc(OC)c1OC`: the values for the inhibition in assay [1] (concentration not given here) and in assay [4] (concentration not given here) were 103% and 101%, respectively. Besides, the IC50 in assay [2] turned out to be 0.35 µM; in assay [3], 1.8 µM.
As to `COc1cccc(CN2[C@@H]3CCC[C@H]2C[C@H](NC(=O)c2cc(OC)c(OC)c(OC)c2)C3)c1`, the inhibition entry in assay [1] and in assay [4] was “inactive” in each case. In addition, the IC50 in assay [2] and in assay [3] was greater than 50 µM in each case.
As to `COc1cc(C(=O)NC2CCN(CC(=O)Nc3ccccc3)CC2)cc(OC)c1OC`, the inhibition result in assay [1] and in assay [4] was “inactive” throughout. Besides, the IC50 in assay [2] and in assay [3] was greater than 40 µM throughout.
Regarding `COc1cc(C(=O)N[C@@H]2C[C@H]3CCC[C@@H](C2)N3CC(=O)Nc2ccc(Cl)cc2Cl)cc(OC)c1OC`, the inhibition in assay [1] (concentration not given here) and in assay [4] (concentration not given here) was 105% each time. Besides, the IC50 in assay [2] was 0.16 µM; in assay [3], 0.9 µM.
As to `COc1ccc(CN2[C@@H]3CCC[C@H]2C[C@H](NC(=O)c2cc(OC)c(OC)c(OC)c2)C3)cc1`, the inhibition result in assay [1] and in assay [4] was “inactive” each time. The IC50 in assay [2] and in assay [3] was greater than 50 µM in each case.
Turning to `COc1cc(C(=O)N[C@@H]2C[C@H]3CCC[C@@H](C2)N3CC(=O)Nc2cccc(F)c2)cc(OC)c1OC`, the inhibition in assay [1] (concentration not given here) is 104%; in assay [4] (concentration not given here), 103%. The IC50 in assay [2] turned out to be 0.84 µM; in assay [3], 8.5 µM.
`COc1cc(C(=O)N[C@@H]2C[C@H]3CCC[C@@H](C2)N3CC(=O)Nc2ccc(C)cc2)cc(OC)c1OC`: in assay [1] (concentration not given here), the inhibition is 100%. Also, the results for the IC50 in assay [2] and in assay [3] were 9.5 µM and greater than 40 µM, respectively. Further, the inhibition entry in assay [4] is “inactive”.
Turning to `COc1cc(C(=O)N[C@@H]2C[C@H]3CCC[C@@H](C2)N3Cc2nc3cccc(Cl)c3s2)cc(OC)c1OC`, the figures for the inhibition in assay [1] (concentration not given here) and in assay [4] (concentration not given here) were 102% and 93%, respectively. For the same compound, the IC50 came out at 0.26 µM in assay [2] and 8.9 µM in assay [3].
For `COc1cc(C(=O)N[C@@H]2C[C@H]3CCC[C@@H](C2)N3CC(=O)Nc2c(Cl)cccc2Cl)cc(OC)c1OC`, the inhibition in assay [1] (concentration not given here) stood at 57%. The values for the IC50 in assay [2] and in assay [3] were 38.2 µM and greater than 40 µM, respectively. Further, the inhibition result in assay [4] is “inactive”.
As for `COc1ccc(C(=O)N[C@@H]2C[C@H]3CCC[C@@H](C2)N3CC(=O)Nc2ccc(Cl)cc2)cc1`, the inhibition result in assay [1] was “inactive”. The IC50 in assay [2] is greater than 40 µM; in assay [3] it was 5.9 µM. Besides, in assay [4] (concentration not given here), the inhibition stood at 94%.
Consider `COc1cc(C(=O)N[C@@H]2C[C@H]3CCC[C@@H](C2)N3Cc2c[nH]c3ccccc23)cc(OC)c1OC`, for which the inhibition result in assay [1] and in assay [4] was “inactive” throughout. For the same compound, the IC50 in assay [2] and in assay [3] was greater than 50 µM in each case.
Consider `COc1cc(C(=O)N[C@@H]2C[C@H]3CCC[C@@H](C2)N3CC(=O)Nc2cc(Cl)ccc2Cl)cc(OC)c1OC`, for which the values for the inhibition in assay [1] (concentration not given here) and in assay [4] (concentration not given here) were 99% and 101%, respectively. Further, the IC50 was 0.13 µM in assay [2] and 0.7 µM in assay [3].
In the same order, the values of `COc1cc(C(=O)N[C@@H]2C[C@H]3CCC[C@@H](C2)N3Cc2ccc3ccccc3c2)cc(OC)c1OC` are 94%, 30%, 3.4 µM and 47.3 µM.
On to `COc1cc(C(=O)N[C@@H]2C[C@H]3CCC[C@@H](C2)N3CC(=O)Nc2cccc(Cl)c2Cl)cc(OC)c1OC`, for which the results for the inhibition in assay [1] (concentration not given here) and in assay [4] (concentration not given here) were 96 to 102% and 39 to 78%, respectively. Besides, the IC50 in assay [2] was 0.12 to 0.16 µM; in assay [3], 0.41 to 25.6 µM.
As to `COc1cccc(NC(=O)CN2[C@@H]3CCC[C@H]2C[C@H](NC(=O)c2cc(OC)c(OC)c(OC)c2)C3)c1`, the inhibition was found to be 96% in assay [1] (concentration not given here) and 93% in assay [4] (concentration not given here). The IC50 in assay [2] was determined as 5.8 µM; in assay [3] it was 51 µM.
In the case of `CCOC(=O)c1ccccc1NC(=O)CN1[C@@H]2CCC[C@H]1C[C@H](NC(=O)c1cc(OC)c(OC)c(OC)c1)C2`, the inhibition in assay [1] (concentration not given here) was found to be 79%; in assay [4] (concentration not given here), 96%. In addition, the IC50 was determined as 1.6 µM in assay [2] and 6.9 µM in assay [3].
`COc1cc(C(=O)N[C@@H]2C[C@H]3CCC[C@@H](C2)N3Cc2nc3ccccc3s2)cc(OC)c1OC`: the inhibition is 101% in assay [1] (concentration not given here) and 85% in assay [4] (concentration not given here). The IC50 in assay [2] is 0.3 µM; in assay [3] it was 7.9 µM.
